Laboratory results as given in ChEMBL document CHEMBL5030505, “Assessment of NR4A Ligands That Directly Bind and Modulate the Orphan Nuclear Receptor Nurr1” (J Med Chem, 2020).
The source made the active and inactive calls. The rule behind the calls is not given here.

How the values were obtained:
Format in all cases: cell-based
HEK-293T = test: Cytotoxicity against human HEK293T cells assessed as reduction in cell viability at 5 to 100 uM incubated for 18 hrs by Cell titer-glo assay; conditions: dose 5-100 µM
How it was run: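 Cells seeded at 1.5 million per 10-cm dish. Next day they were replated at 10,000 cells/well and rested 4 h. Ligand or vehicle (water, ethanol or DMSO, by ligand) was added in dose-response format in quadruplicate. After 18 h, viability was read by CellTiter-Glo luminescence. Data are mean ± s.e.m., generally representative of 2 independent experiments. One-way ANOVA versus vehicle.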

PC-12 [1] = test: Modulation of Gal4-fused VP16 expressed in PC12 cells co-transfected with UAS repoter gene assessed as decrease in luciferase activity at 5 to 100 uM incubated for 18 hrs by luciferase reporter gene assay; conditions: Human alphaherpesvirus 2, filed as modulator, dose 5-100 µM
How it was run: (§1)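 Cells in 10-cm dishes were transfected with Gal4-VP16 expression plasmid (2 μg) plus 5xUAS-luciferase reporter (2 μg) for 18 h. They were replated at 10,000 cells/well for 4 h, then given ligand or vehicle (water, ethanol or DMSO) in quadruplicate for 18 h. Luciferase was read with Britelite Plus. Fold change is versus vehicle-treated cells, with one-way ANOVA versus vehicle.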

HEK293T = test: Modulation of Gal4-fused VP16 expressed in HEK293T cells co-transfected with UAS repoter gene assessed as decrease in luciferase activity at 5 to 100 uM incubated for 18 hrs by luciferase reporter gene assay; conditions: Human alphaherpesvirus 2, filed as modulator, dose 5-100 µM; how it was run: as §1
SKNBE2 [2] = test: Modulation of Gal4-fused VP16 expressed in SKNBE2 cells co-transfected with UAS repoter gene assessed as decrease in luciferase activity at 5 to 100 uM incubated for 18 hrs by luciferase reporter gene assay; conditions: Human alphaherpesvirus 2, filed as modulator, dose 5-100 µM; how it was run: as §1
[3] = molecular target: Nuclear receptor subfamily 4 group A member 2 (Homo sapiens) (UniProt P43354); test: Modulation of full length human Nurr1 expressed in PC12 cells co-transfected with luciferase reporter plasmid harboring NBRE response element assessed as increase in luciferase activity at 1.56 to 6.25 uM incubated for 18 by luciferase reporter gene assay; conditions: PC-12, filed as modulator, dose 1.56-6.25 µM, time 18.0 hrs
How it was run: (§2)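 Cells transfected (Lipofectamine 2000, 18 h) with full-length Nurr1 expression plasmid (2 μg) and 3xNBRE- or 3xNurRE-luciferase reporter (6 μg), no internal control normalisation; replated 10,000 cells/well, 4 h; ligand or vehicle in quadruplicate for 18 h; Britelite Plus luminescence as fold change over vehicle. Mean ± s.e.m. (n=4); one-way ANOVA versus vehicle.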

[4] = molecular target: Nuclear receptor subfamily 4 group A member 2 (Homo sapiens) (UniProt P43354); test: Modulation of full length human Nurr1 expressed in SKNBE(2) cells co-transfected with RXRalpha and luciferase reporter plasmid harboring NurRE response element assessed as decrease in luciferase activity at 1.56 to 6.25 uM incubated for 18 by luciferase reporter gene assay; conditions: SKNBE2, filed as modulator, dose 1.56-6.25 µM, time 18.0 hrs
[5] = molecular target: Nuclear receptor subfamily 4 group A member 2 (Homo sapiens) (UniProt P43354); test: Modulation of full length human Nurr1 expressed in SKNBE(2) cells co-transfected with luciferase reporter plasmid harboring NBRE response element assessed as increase in luciferase activity at 1.56 to 6.25 uM incubated for 18 by luciferase reporter gene assay; conditions: SKNBE2, filed as modulator, dose 1.56-6.25 µM, time 18.0 hrs; how it was run: as §2
PC-12 [6] = test: Cytotoxicity against rat PC12 cells assessed as reduction in cell viability at 1.56 to 6.25 microM incubated for 18 hrs by Cell titer-glo assay; conditions: pc-12, 18 h, dose 1.56-6.25 µM
How it was run: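 Cells seeded 1.5 million per 10-cm dish; next day replated at 10,000 cells/well in 384-well format, 4 h, then ligand or vehicle (water, ethanol or DMSO by ligand) added in quadruplicate for 18 h; viability read by CellTiter-Glo luminescence. Mean ± s.e.m. (n=4), generally 2 independent experiments; one-way ANOVA versus vehicle.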

[7] = molecular target: Nuclear receptor subfamily 4 group A member 2 (Homo sapiens) (UniProt P43354); test: Modulation of full length human Nurr1 expressed in SKNBE(2) cells co-transfected with luciferase reporter plasmid harboring NurRE response element assessed as decrease in luciferase activity at 1.56 to 6.25 uM incubated for 18 by luciferase reporter gene assay; conditions: SKNBE2, filed as modulator, dose 1.56-6.25 µM, time 18.0 hrs; how it was run: as §2
[8] = molecular target: Nuclear receptor subfamily 4 group A member 2 (Homo sapiens) (UniProt P43354); test: Modulation of full length human Nurr1 expressed in PC12 cells co-transfected with luciferase reporter plasmid harboring NurRE response element assessed as decrease in luciferase activity at 1.56 to 6.25 uM incubated for 18 by luciferase reporter gene assay; conditions: PC-12, filed as modulator, dose 1.56-6.25 µM, time 18.0 hrs; how it was run: as §2
[9] = molecular target: Nuclear receptor subfamily 4 group A member 2 (Homo sapiens) (UniProt P43354); test: Modulation of full length human Nurr1 expressed in HEK293T cells co-transfected with luciferase reporter plasmid harboring NurRE response element assessed as decrease in luciferase activity at 1.56 to 6.25 uM incubated for 18 by luciferase reporter gene assay; conditions: filed as modulator, dose 1.56-6.25 µM, time 18.0 hrs; how it was run: as §2
[10] = molecular target: Nuclear receptor subfamily 4 group A member 2 (Homo sapiens) (UniProt P43354); test: Modulation of full length human Nurr1 expressed in SKNBE(2) cells co-transfected with RXRalpha and luciferase reporter plasmid harboring NBRE response element assessed as decrease in luciferase activity at 1.56 to 6.25 uM incubated for 18 by luciferase reporter gene assay; conditions: SKNBE2, filed as modulator, dose 1.56-6.25 µM, time 18.0 hrs
[11] = molecular target: Nuclear receptor subfamily 4 group A member 2 (Homo sapiens) (UniProt P43354); test: Modulation of full length human Nurr1 expressed in SKNBE(2) cells co-transfected with RXRalpha and luciferase reporter plasmid harboring NBRE response element assessed as increase in luciferase activity at 1.56 to 6.25 uM incubated for 18 by luciferase reporter gene assay; conditions: SKNBE2, filed as modulator, dose 1.56-6.25 µM, time 18.0 hrs
[12] = molecular target: Nuclear receptor subfamily 4 group A member 2 (Homo sapiens) (UniProt P43354); test: Modulation of full length human Nurr1 expressed in HEK293T cells co-transfected with luciferase reporter plasmid harboring NurRE response element assessed as increase in luciferase activity at 1.56 to 6.25 uM incubated for 18 by luciferase reporter gene assay; conditions: filed as modulator, dose 1.56-6.25 µM, time 18.0 hrs; how it was run: as §2
[13] = molecular target: Nuclear receptor subfamily 4 group A member 2 (Homo sapiens) (UniProt P43354); test: Modulation of full length human Nurr1 expressed in PC12 cells co-transfected with RXRalpha and luciferase reporter plasmid harboring NurRE response element assessed as increase in luciferase activity at 1.56 to 6.25 uM incubated for 18 by luciferase reporter gene assay; conditions: PC-12, filed as modulator, dose 1.56-6.25 µM, time 18.0 hrs
SKNBE2 [14] = test: Modulation of Gal4-fused VP16 expressed in SKNBE(2) cells co-transfected with UAS repoter gene assessed as decrease in luciferase activity at 1.56 to 6.25 uM incubated for 18 hrs by luciferase reporter gene assay; conditions: Human alphaherpesvirus 2, filed as modulator, dose 1.56-6.25 µM
How it was run: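 Constitutive control: cells transfected (Lipofectamine 2000) with Gal4-VP16 expression plasmid (2 μg) plus 5xUAS-luciferase reporter (2 μg), 18 h; replated 10,000 cells/well, 4 h; ligand or vehicle in quadruplicate for 18 h; luciferase read by Britelite Plus; signal as fold change over vehicle-treated cells. Mean ± s.e.m. (n=4); one-way ANOVA versus vehicle.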

[15] = molecular target: Nuclear receptor subfamily 4 group A member 2 (Homo sapiens) (UniProt P43354); test: Modulation of full length human Nurr1 expressed in SKNBE(2) cells co-transfected with luciferase reporter plasmid harboring NurRE response element assessed as increase in luciferase activity at 1.56 to 6.25 uM incubated for 18 by luciferase reporter gene assay; conditions: SKNBE2, filed as modulator, dose 1.56-6.25 µM, time 18.0 hrs; how it was run: as §2
[16] = molecular target: Nuclear receptor subfamily 4 group A member 2 (Homo sapiens) (UniProt P43354); test: Modulation of full length human Nurr1 expressed in SKNBE(2) cells co-transfected with RXRalpha and luciferase reporter plasmid harboring NurRE response element assessed as increase in luciferase activity at 1.56 to 6.25 uM incubated for 18 by luciferase reporter gene assay; conditions: SKNBE2, filed as modulator, dose 1.56-6.25 µM, time 18.0 hrs
[17] = molecular target: Nuclear receptor subfamily 4 group A member 2 (Homo sapiens) (UniProt P43354); test: Modulation of full length human Nurr1 expressed in PC12 cells co-transfected with luciferase reporter plasmid harboring NBRE response element assessed as decrease in luciferase activity at 1.56 to 6.25 uM incubated for 18 by luciferase reporter gene assay; conditions: PC-12, filed as modulator, dose 1.56-6.25 µM, time 18.0 hrs; how it was run: as §2

Sequence of Nuclear receptor subfamily 4 group A member 2 (Homo sapiens) (P43354 whole entry): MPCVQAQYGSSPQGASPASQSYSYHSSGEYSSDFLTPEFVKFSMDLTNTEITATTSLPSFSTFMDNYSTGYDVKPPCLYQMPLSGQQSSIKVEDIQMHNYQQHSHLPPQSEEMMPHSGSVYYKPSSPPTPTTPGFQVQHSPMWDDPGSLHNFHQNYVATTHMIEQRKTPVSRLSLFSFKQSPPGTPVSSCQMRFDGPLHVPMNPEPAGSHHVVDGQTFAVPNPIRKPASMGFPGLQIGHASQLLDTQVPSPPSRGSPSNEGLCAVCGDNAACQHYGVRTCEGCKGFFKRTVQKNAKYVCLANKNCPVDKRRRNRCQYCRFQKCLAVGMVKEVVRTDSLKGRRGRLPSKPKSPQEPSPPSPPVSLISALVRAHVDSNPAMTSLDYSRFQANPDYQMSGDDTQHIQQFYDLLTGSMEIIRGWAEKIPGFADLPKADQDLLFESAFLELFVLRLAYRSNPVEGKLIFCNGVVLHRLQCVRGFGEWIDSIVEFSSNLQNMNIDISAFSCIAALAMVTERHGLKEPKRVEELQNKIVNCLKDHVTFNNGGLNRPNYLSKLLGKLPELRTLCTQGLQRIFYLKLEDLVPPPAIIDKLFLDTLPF

Row | Compound | Activity (HEK-293T) | Activity (PC-12 [1]) | Activity (HEK293T) | Activity (SKNBE2 [2]) | Activity [3] | Activity [4] | Activity [5] | Activity (PC-12 [6]) | Activity [7] | Activity [8] | Activity [9] | Activity [10] | Activity [11] | Activity [12] | Activity [13] | Activity (SKNBE2 [14]) | Activity [15] | Activity [16] | Activity [17]
1 | CCCCCCCC(=O)c1c(O)cc(O)cc1CC(=O)OCC [CYTOSPORONE B] | Toxic | Active | Active | Active |  |  |  |  |  |  |  |  |  |  |  |  |  |  | 
2 | CC1=C(O)C(=O)C=C2C1=CC=C1[C@@]2(C)CC[C@@]2(C)[C@@H]3C[C@](C)(C(=O)O)CC[C@]3(C)CC[C@]12C [CELASTROL] |  |  |  |  | Active | Active | Active | Toxic | Active | Active | Active | Active | Active | Active | Active | Active | Active | Active | Active
